# Only some compounds are listed: those with a hit (about 29% of all), similar ones and a draw of the others.
# Ecoli WT expand = E. coli BW25113 growth inhibition, expanded screen | 98,000 tested, 0.15% active | growth inhibition, % at 100 µM | OD600 absorbance;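 active = growth inhibition above about 50% at one test dose, limit read from the data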;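 note: growth measured after 20 h incubation at 37 °C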
# CYP2C9 activ = increases human cytochrome P450 2C9 activity | P11712 | recombinant CYP2C9, luciferin-H conversion, luminescence; stronger effect = higher value; factor 1 = untreated enzyme, 0 = blocked | activation factor at 5 µM | 96,000 tested, 1.4% active;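 active = activation factor of 2 or more for CYP2C9 at a 5 µM dose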;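 note: 0 = sulfaphenazole-blocked wells and 1 = vehicle-only wells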
# Target sequence (P11712 whole entry, looked up): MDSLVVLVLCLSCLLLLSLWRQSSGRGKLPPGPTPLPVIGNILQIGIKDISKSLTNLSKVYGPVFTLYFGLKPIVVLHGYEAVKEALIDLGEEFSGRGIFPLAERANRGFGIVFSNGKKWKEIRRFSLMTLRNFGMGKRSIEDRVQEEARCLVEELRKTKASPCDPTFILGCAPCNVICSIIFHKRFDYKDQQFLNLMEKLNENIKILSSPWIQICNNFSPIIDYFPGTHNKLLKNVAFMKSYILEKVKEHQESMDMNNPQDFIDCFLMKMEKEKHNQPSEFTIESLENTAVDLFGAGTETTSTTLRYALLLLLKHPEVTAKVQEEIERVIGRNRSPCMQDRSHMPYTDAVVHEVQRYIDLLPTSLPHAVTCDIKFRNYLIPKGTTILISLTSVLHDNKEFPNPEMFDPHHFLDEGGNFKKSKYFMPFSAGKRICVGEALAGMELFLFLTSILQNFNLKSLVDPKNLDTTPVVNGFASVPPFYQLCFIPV
# CYP2C19 act = cytochrome P450 2C19 (human) activation. 96,000 tested, under 10 active. activation factor at 5 µM. recombinant CYP2C19, luciferin-H EGE luminescence; stronger effect = higher value; 0 = fully inhibited enzyme, 1 = untreated enzyme;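 active = activation factor of at least 2 at 5 µM in the primary screen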;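 note: 0 = wells with 2.5 mM tranylcypromine and 1 = vehicle-only wells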
# CYP2C9 inh = inhibitors of human CYP2C9; P11712; CYP2C9 Supersomes, luciferin-H conversion, luminescence; inhibition, % at 5 µM; 96,000 tested, 20% active; AID 777;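 active = blocking of liver enzyme CYP2C9 beyond about 50% at 5 µM, limit read from the data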
# CYP2C19 inhib = blocks human cytochrome P450 2C19; P33261; CYP2C19 Supersomes, luciferin-H EGE luminescence, 30 min; 96,000 tested, 21% active; inhibition, % at 5 µM; AID 778;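 active = CYP2C19 inhibition above a set limit at 5 µM in the primary screen, cut at about 50% in these data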;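 note: plate controls were negative control wells for no effect and 2.5 mM tranylcypromine positive control for full effect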
# Ecoli tolC = growth inhibitors of E. coli BW25113 tolC mutant. 65,000 tested, 2.2% active. AID 573. growth inhibition, % at 10 µM (by protocol). OD615;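 active = growth inhibition at or above a cutoff equal to the mean over every tested compound plus 3 SD, cut at about 60% in these data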;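 note: growth measured after 20 h incubation at 37 °C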
#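 Test system: E. coli BW25113 ΔtolC::kan bacteria; incubation: 37 °C, 20 h exposure; medium: LB broth supplemented with 50 µg/mL kanamycin; read-out basis: percent growth inhibition; signal: A615 absorbance measurement; compound: 10 µM final, single dose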
# Numbers without * were called inactive; . = no result shown.
SMILES,Ecoli WT expand,CYP2C9 activ,CYP2C19 act,CYP2C9 inh,CYP2C19 inhib,Ecoli tolC
CC1CCN(C(=O)CSc2nc(N)cc(N)n2)CC1,-5.0,1,1,0.0,2.3,-4.5
CC(C)NC(=O)Cn1cc(C#N)c2cc(Br)ccc21,-4.0,0.7,0.3,31.8,73.2*,-11.5
O=C(C1CCN(c2nnc(-n3cccc3)s2)CC1)N1CCN(c2cccc(C(F)(F)F)c2)CC1,-6.0,0.5,0.5,54.8*,52.5*,8.8
O=C(CSCCO)N1CCc2ccccc21,12.0,1.5,0.8,-49.2,16.0,-11.5
CCCn1c(NCc2cccs2)nc2ccccc21,10.0,1.1,0.9,-5.5,7.2,15.1
COCCn1nnnc1CN(CCc1ccc(OC)c(OC)c1)Cc1cc2ccc(C)cc2[nH]c1=O,1.0,0.4,0.4,60.8*,58.6*,5.9
N#CCCN1CCN(C(=S)c2ccc(-c3cccc(Cl)c3)o2)CC1,-27.0,0.7,0.1,31.9,92.6*,22.1
CCN1CC=C2C(C1)C(c1ccc(Cl)s1)C(C#N)=C(N)C2(C#N)C#N (stereo not given),9.0,0.1,0.3,92.9*,70.5*,7.9
CCC(=O)Oc1ccc(C/C(=N\O)c2ccc(O)cc2O)o1,15.0,0,0,96.5*,95.6*,15.6
Nc1nonc1C(=O)NCCNCc1cc(Br)ccc1OCc1ccccc1F,-1.0,0.6,0.4,42.6,57.0*,58.4
Cc1cc(C)c(S(=O)(=O)Nc2ccc(O)cc2)c(C)c1,8.0,0.9,0.3,8.6,71.2*,8.0
CCOC(=O)c1csc(NC(=O)CSc2nnnn2CC)n1,17.0,0.9,1,7.8,3.9,14.2
CC1CN(Cc2cc(=O)[nH]c(C(C)C)n2)CC(C)O1 (stereo not given),5.0,0.8,0.9,20.1,10.3,.
COCCNC(=O)c1noc2c1CCc1cc(OC)ccc1-2,3.0,0.4,0.8,59.1*,20.2,1.4
Cc1cccc(OCC(=O)Nc2ccccc2N2CCN(C(=O)C(C)C)CC2)c1C,8.0,0.4,0.7,55.7*,30.0,56.0
Cc1sc2nc(C(C)Nc3ccccc3N3CCOCC3)[nH]c(=O)c2c1C (stereo not given),-4.0,0.5,0.7,54.5*,34.6,24.8
COc1ccc([C@@H]2Sc3ccccc3N(CCN(C)C)C(=O)[C@@H]2OC(C)=O)cc1,.,.,.,.,.,12.2
Cc1cccc(C)c1N1CCN(C(=O)Nc2ccc3c(c2)OCCO3)CC1,18.0,1,0.8,2.7,15.9,.
O=C(/C=C/c1cccc(Cl)c1)NCc1cccs1,13.0,0.8,0.9,16.8,12.6,.
Cc1ccc(NC2c3ccccc3C(=O)N2CCN2CCOCC2)cc1 (stereo not given),1.0,0.7,0.2,27.1,81.5*,.
O=C(CCn1cccc1)N1CCc2ccccc21,-3.0,1,0.5,-4.8,51.5*,-5.7
O=C(CCl)Oc1ccc2occ(C(=O)c3cccs3)c2c1,11.0,0.8,0.7,24.4,28.4,.
CCOC(=O)c1c(C)nc2c(c1-c1cc(OC)c(OC)c(OC)c1)C(=O)c1ccccc1-2,-8.0,0.7,0.7,25.8,33.3,.
O=C(Nc1ccc(Br)cc1)c1ccc(CSC2=NCCS2)cc1,-10.0,0.6,0.8,35.4,18.8,.
COC(=O)[C@@H](NC(=O)Nc1ccccc1F)C(C)C,-5.0,1,0.8,-4.2,16.9,-23.3
SMILES,Ecoli WT expand,CYP2C9 activ,CYP2C19 act,CYP2C9 inh,CYP2C19 inhib,Ecoli tolC
CC1CCC(C(C)C)C(OC(=O)CSc2nc(N)cc(=O)[nH]2)C1 (stereo not given),1.0,1.1,0.9,-8.2,8.9,.
CCOc1ccccc1NC(=O)c1ccoc1C,-13.0,1.6,0.9,-62.4,10.4,.
CCCOC(=S)Nc1ccccc1,13.0,0.8,0.4,19.7,62.5*,.
CCNC(=S)NNC(=O)c1ccc(OC(F)F)cc1,4.0,0.9,0.7,8.1,26.6,.
N#Cc1nc(COc2ccccc2)oc1NCCCn1ccnc1,4.0,0,0,95.3*,99.8*,1.9
Sc1oc(-c2ccccc2)cc1C=Nc1ccccc1,-4.0,0.7,1,29.0,1.7,.
C=CCn1c(COc2ccccc2)nnc1SCC(=O)Nc1ccc(S(N)(=O)=O)cc1,4.0,0.5,0.6,50.9*,37.8,9.8
CC1(C)N=C(N)NC(Nc2ccccc2)=N1,-2.0,.,.,.,.,.
CC(NC(=O)CC(O)(C(F)(F)F)C(F)(F)F)c1ccccc1 (stereo not given),6.0,0.4,0.2,57.1*,77.6*,7.5
Nc1nnc(CC(=O)NCc2ccccc2)s1,3.0,1,0.9,-3.8,6.3,-15.8
O=C(COCc1nc2ccccc2c(=O)[nH]1)NC1CCCC1,6.0,0.8,0.6,19.3,37.5,-13.6
COC(=O)c1ccccc1NC(=O)C1CC(=O)N(c2ccc(C)c(C)c2)C1 (stereo not given),2.0,1.5,0.6,-54.5,37.4,.
CCN(CC)C(=O)c1sc2nc(-c3ccncc3)[nH]c(=O)c2c1C,-2.0,0.8,0.4,20.8,62.8*,-1.6
COc1cccc(C(=O)Nc2nnc(-c3cccs3)o2)c1,80.0*,0.6,0.8,39.7,20.6,68.6*
COc1cc(CO)cc(Br)c1OCc1cccnc1,1.0,2.1*,0.2,-109.4,80.4*,-9.9
CCCCNC(=O)Cc1coc2ccc3ccccc3c12,1.0,3.1*,0.4,-207.6,64.1*,.
Cc1c(C)c2ccc(OC3CCCCC3=O)cc2oc1=O (stereo not given),4.0,0.9,1,14.0,4.3,-7.6
N#CC1(c2nc3ccccc3[nH]2)CC1c1ccc2c(c1)OCO2 (stereo not given),-14.0,0.4,0.1,64.0*,91.9*,6.3
N#Cc1ccc(-c2cccnc2)nc1SCC(=O)Nc1sc2c(c1C#N)CCC2,-3.0,1,0.7,-2.0,29.9,4.9
CCCS(=O)(=O)N1CCCC(C(=O)NCCCN2CCN(c3cccc(Cl)c3)CC2)C1 (stereo not given),-4.0,0.9,1,13.3,-3.1,-18.9
CCc1cccc(NS(=O)(=O)c2ccc3c(c2)oc(=O)n3C)c1,1.0,1.1,0.3,-11.2,70.5*,8.6
O=C(NCCCn1ccnc1)c1ccco1,6.0,0.9,0.9,5.9,14.6,-16.6
COc1ccc(C(=S)Nc2ccc(N(C)C)cc2)cc1,-10.0,1.2,0.7,-19.9,30.1,.
O=C(N/N=C/C1CCCCC1)c1cc(Cl)ccc1O,50.0*,0.6,0.9,39.8,9.8,.
CCCc1[nH]nc2c1C(Cc1ccccc1)C(C#N)=C(N)O2 (stereo not given),6.0,0.9,0.3,5.9,67.9*,8.2
O=C(O)c1ccc2oc(SCC(=O)N3CCCCC3)nc2c1,3.0,1.2,1.2,-18.1,-17.8,-4.4
CCCc1cc(=O)n2[nH]c(Cc3ccccc3)nc2n1,-7.0,0.7,1,26.6,-2.9,9.1
COc1cccc(-c2ccc(=O)n(CC(=O)NCCN3CCOCC3)n2)c1,-8.0,.,.,.,.,-5.9
COc1ccc(CCN2CC34C=CC(O3)C(C(=O)NCc3ccccc3)C4C2=O)cc1OC (stereo not given),-1.0,0.5,1,48.8,2.9,-8.7
COCc1[nH]nc2c1C(c1c(F)cccc1Cl)C(C#N)=C(N)O2 (stereo not given),5.0,0.6,0.4,43.8,57.6*,2.8

# Bioassay records (PubChem BioAssay)
